Experimental data: PubChem BioAssay AID2204 (Vanderbilt High Throughput Screening Facility, 2009)

What was measured:
Experiment in all cases: muscarinic M1-M5 subtype PAM potency panel, profiling panel, selectivity assay for M5 allosteric modulator project, cell-based, calcium flux (AID 2204)
Conditions in all cases: CHO-K1 mAChR panel, Fluo-4 calcium flux, ACh EC20
[1] = biological target: Muscarinic acetylcholine receptor M5 (Homo sapiens) (UniProt P08912)
How it was run: (§1)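 System: transfected CHO-K1 cell lines; timing: compound pre-incubation 1.5 min, acetylcholine stimulation 50 s, at 25 °C; detection: intracellular calcium mobilization measurement; medium: HBSS buffer, pH 7.4, with 2.5 mM probenecid, 20 mM HEPES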

[2] = biological target: Muscarinic acetylcholine receptor M3 (Homo sapiens) (UniProt P20309)
How it was run: as §1

[3] = biological target: Muscarinic acetylcholine receptor M1 (Rattus norvegicus) (UniProt P08482)
How it was run: as §1

Chain of Muscarinic acetylcholine receptor M5 (Homo sapiens) (P08912 whole entry, looked up): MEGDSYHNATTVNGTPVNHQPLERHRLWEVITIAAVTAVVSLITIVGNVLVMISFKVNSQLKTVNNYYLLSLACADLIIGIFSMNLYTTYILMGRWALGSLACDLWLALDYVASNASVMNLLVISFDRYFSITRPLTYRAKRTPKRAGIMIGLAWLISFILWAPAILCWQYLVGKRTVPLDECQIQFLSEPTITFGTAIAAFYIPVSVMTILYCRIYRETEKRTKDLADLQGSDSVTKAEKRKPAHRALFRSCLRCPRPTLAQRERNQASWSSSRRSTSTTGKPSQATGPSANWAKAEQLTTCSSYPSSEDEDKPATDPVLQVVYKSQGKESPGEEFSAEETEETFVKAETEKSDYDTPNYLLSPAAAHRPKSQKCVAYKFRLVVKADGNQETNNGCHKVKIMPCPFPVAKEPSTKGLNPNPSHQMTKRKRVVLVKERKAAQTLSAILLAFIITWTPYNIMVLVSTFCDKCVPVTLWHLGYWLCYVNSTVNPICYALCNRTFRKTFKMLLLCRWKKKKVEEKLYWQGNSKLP
Chain of Muscarinic acetylcholine receptor M3 (Homo sapiens) (P20309 whole entry, looked up): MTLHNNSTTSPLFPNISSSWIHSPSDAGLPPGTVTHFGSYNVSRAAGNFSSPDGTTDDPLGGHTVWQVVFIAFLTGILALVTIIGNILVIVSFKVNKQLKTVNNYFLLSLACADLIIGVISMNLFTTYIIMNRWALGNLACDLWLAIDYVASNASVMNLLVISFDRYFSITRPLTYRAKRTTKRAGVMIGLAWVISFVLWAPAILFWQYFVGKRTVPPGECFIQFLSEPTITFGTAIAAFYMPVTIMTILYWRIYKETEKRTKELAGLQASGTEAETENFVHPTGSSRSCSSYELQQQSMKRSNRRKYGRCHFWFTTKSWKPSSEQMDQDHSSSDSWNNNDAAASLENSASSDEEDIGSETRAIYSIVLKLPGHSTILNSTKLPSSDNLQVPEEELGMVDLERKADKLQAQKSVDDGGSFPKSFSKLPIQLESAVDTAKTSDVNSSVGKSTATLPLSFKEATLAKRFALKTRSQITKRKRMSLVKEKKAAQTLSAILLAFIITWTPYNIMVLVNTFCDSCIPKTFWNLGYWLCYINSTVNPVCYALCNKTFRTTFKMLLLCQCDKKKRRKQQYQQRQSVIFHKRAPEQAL
Chain of Muscarinic acetylcholine receptor M1 (Rattus norvegicus) (P08482 whole entry, looked up): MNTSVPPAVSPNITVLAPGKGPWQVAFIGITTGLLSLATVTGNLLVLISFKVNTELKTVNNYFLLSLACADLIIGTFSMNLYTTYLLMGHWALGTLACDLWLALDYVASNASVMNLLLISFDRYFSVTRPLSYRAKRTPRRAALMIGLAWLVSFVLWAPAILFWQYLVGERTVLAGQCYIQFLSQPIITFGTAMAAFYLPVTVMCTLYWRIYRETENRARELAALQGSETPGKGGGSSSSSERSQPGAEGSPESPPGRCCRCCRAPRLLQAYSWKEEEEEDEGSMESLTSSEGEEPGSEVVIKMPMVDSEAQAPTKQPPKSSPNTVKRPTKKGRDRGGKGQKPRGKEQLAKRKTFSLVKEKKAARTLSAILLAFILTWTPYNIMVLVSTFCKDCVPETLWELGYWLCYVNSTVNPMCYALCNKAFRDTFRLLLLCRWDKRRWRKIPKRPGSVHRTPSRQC

EC50 [1] [µM] | EC50 [2] [µM] | EC50 [3] [µM] | SMILES
3.86 | – | – | COc1ccccc1-c1ccc(CN2C(=O)C(=O)c3cc(OC(F)(F)F)ccc32)cc1
3.59 | – | – | O=C1C(=O)N(Cc2ccc(-c3ccc(F)nc3)cc2)c2ccc(OC(F)(F)F)cc21
1.16 | 109 | – | COc1ccc(CN2C(=O)C(=O)c3cc(OC(F)(F)F)ccc32)cc1
2.65 | 3.07 | – | O=C1C(=O)N(Cc2ccc(-c3ccccc3)cc2)c2cc(OC(F)(F)F)ccc21
4.08 | 6.38 | 6.04 | O=C1C(=O)N(Cc2ccc(Br)cc2)c2ccccc21
2.66 | – | – | O=C1C(=O)N(Cc2ccc(-c3ccccc3)cc2)c2ccc(OC(F)(F)F)cc21
5.68 | 10.3 | – | COc1ccc(CN2C(=O)C(=O)c3ccc(OC(F)(F)F)cc32)cc1
2.77 | – | – | O=C1C(=O)N(Cc2ccc(-c3ccsc3)cc2)c2ccc(OC(F)(F)F)cc21
1.92 | – | – | O=C1C(=O)N(Cc2ccc(Oc3ccccc3)cc2)c2ccc(OC(F)(F)F)cc21
4.83 | – | – | O=C1C(=O)N(Cc2ccc(-c3ccc(Cl)nc3)cc2)c2ccc(OC(F)(F)F)cc21
3.26 | – | – | Cn1cc(-c2ccc(CN3C(=O)C(=O)c4cc(OC(F)(F)F)ccc43)cc2)cn1
